Bioassay records (PubChem)
MT1-MMP act inh: blockers of MT1-MMP proenzyme processing, primary screen, HT1080 RFP-PRO-GFP cells, GFP/RFP fluorescence | Matrix metalloproteinase-14 (Homo sapiens), P50281 | GFP/RFP ratio fluorescence, overnight; percent of plate control window, DMSO zero | GFP/RFP ratio change, % at 20 µM | hit rate 0.061% among 360,000;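 active = GFP/RFP ratio change of at least 30% with cell ATP level not reduced by more than half and red fluorescence within 50% of control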
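Test system: HT1080 cells expressing an RFP-PRO-GFP fluorescent reporter construct / Compound dosing: single-point 20 µM compound, 1% DMSO / Schedule: cells overnight before dosing, compound overnight, 37 °C, 5% CO2 / Evaluation: GFP/RFP fluorescence ratio / Control set: DMSO and RFP-L50D-GFP cell wells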
SKN-1 inh: suppressors of acrylamide-induced Pgst-4::GFP reporter in worms, primary screen, SKN-1 inhibitor project, whole organism, uHTS, GFP/RFP fluorescence ratio, strain VP596; C. elegans VP596 Pgst-4::GFP/RFP ratio, 24 h; inhibition, % at 21.8 µM; hit rate 0.49% among 360,000;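 active = interference check ratio from 0.5 to 1.5 plus GFP to RFP signal ratio inhibition reaching or exceeding a fixed threshold, cut at about 30% in these data, passing the limit was not always enough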
Tn6 DDE FP: inhibitors of Tn6 peptide binding to fibrin DD(E), primary screen, biochemical, fluorescence polarization, human fibrin, Tn6 probe. inhibition, % at 8.3 µM. hit rate 0.21% among 370,000. Fibrin DD(E) TRITC-Tn6 fluorescence polarization displacement. AID 720509, 2013;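 active = inhibition above a per-campaign cutoff: mean of compounds within control limits plus 3 SD, cut at about 15% in these data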
Target sequence (P02675 whole entry, looked up): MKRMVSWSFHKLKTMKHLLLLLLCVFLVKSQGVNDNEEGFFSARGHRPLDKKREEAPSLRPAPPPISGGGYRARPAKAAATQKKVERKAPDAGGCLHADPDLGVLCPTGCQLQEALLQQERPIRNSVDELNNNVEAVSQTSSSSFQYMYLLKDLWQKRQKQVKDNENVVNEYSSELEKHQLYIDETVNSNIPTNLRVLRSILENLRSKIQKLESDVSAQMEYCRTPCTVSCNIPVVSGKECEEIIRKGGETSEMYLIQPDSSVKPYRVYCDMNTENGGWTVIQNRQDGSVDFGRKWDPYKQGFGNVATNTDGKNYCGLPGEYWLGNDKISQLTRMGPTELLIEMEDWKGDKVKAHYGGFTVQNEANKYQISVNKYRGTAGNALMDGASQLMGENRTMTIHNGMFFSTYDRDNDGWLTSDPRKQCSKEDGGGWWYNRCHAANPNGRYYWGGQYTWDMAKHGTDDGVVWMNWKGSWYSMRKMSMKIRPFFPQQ
Tn7 DDE FP: inhibitors of Tn7 peptide binding to fibrin DD(E), primary screen, biochemical, fluorescence polarization, human fibrin, Tn7 probe. AID 720508, 2013. inhibition, % at 8.3 µM. FP displacement of FITC-Tn7 peptide from fibrin DD(E); 0% = median of compound wells per plate. Fibrinogen beta chain (Homo sapiens), P02675. hit rate 0.13% among 370,000;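 active = inhibition above the mean of compounds falling within the control limits plus 3 SD of them, cut at about 14% in these data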
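Assay system: Human fibrin DD(E) protein | Medium: Tris buffer with calcium and detergent, pH 7.8 | Reagent: 0.1 µM fluorescent Tn7 | Compound dosing: Single point at 8.3 µM | Times: 10 min preincubation, 3 h with tracer, room temperature | Detection: Fluorescence polarization of the labelled Tn7 tracer | Controls: Aha-Tn7 high control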
MT1-MMP act val: MT1-MMP activation inhibitors, hit retest, confirmation, single concentration, fluorescence, HT1080 RFP-PRO-GFP cells. shares compounds with MT1-MMP act inh. GFP and RFP fluorescence ratio, overnight. inhibition, % at 20 µM. hit rate 10% among 200;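 active = inhibition of at least 50% in the primary cell screen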
Large screens that a line does not name were inactive (follow-up assays come after a bar, where shown). A selection: hits, their analogues and other compounds. The true share with any hit is near 0.84%.

CN1/C(=C\C(=O)c2cncc(Br)c2)C(C)(C)c2ccccc21	MT1-MMP act inh 31 | MT1-MMP act val inactive
CCOc1ccc(-c2c(C(=O)N/N=C/c3cccnc3)nnn2-c2nonc2N)cc1	none
O=[N+]([O-])c1ccccc1-c1nc(-c2ccc(Br)o2)no1	SKN-1 inh 58.3
Cc1c(NC(=S)/C=C2\N(C)c3ccccc3C2(C)C)c(=O)n(-c2ccccc2)n1C	MT1-MMP act inh 33 | MT1-MMP act val inactive
Cc1ccc(Nc2nc(N)nc(CN3CCN(c4ccccc4)CC3)n2)cc1Cl	none
CCOc1ccc(N(CC(=O)Nc2c(C)n(C)n(-c3ccccc3)c2=O)S(=O)(=O)c2cccs2)cc1	none (no result: MT1-MMP act inh, SKN-1 inh)
Cc1ccc(N2C(=O)c3cccc4c(C(=O)O)ccc(c34)C2=O)cc1	none (no result: MT1-MMP act inh, SKN-1 inh)
CCN(CC)CC(=O)Nc1ccc([N+](=O)[O-])cc1	none
Nc1ccc(N2CCN(C(=O)c3cccs3)CC2)cc1	MT1-MMP act inh 33.1, SKN-1 inh 48.2 | MT1-MMP act val inactive
Nc1ccc(NC(=O)c2ccccc2)c2c1C(=O)c1ccccc1C2=O	MT1-MMP act inh 38.3 | MT1-MMP act val inactive
O=[N+]([O-])c1ccc(COc2ccc(CN3CCCC3)cc2)cc1	SKN-1 inh 60 (no result: MT1-MMP act inh)
CCc1nc2ccc(C(=O)NCCc3c[nH]c4ccccc34)cn2c1N(C)Cc1ccc(N(C)C)cc1	none
COc1ccc([N+](=O)[O-])cc1NC(=O)C(C)OC(=O)CSC(C)C(=O)Nc1cc(C)on1 (stereo not given)	SKN-1 inh 37
O=S1(=O)C=C(Oc2ccc3ccccc3c2)c2ccccc21	SKN-1 inh 37.0 (no result: Tn6 DDE FP, Tn7 DDE FP)
CCC(=Nc1ccc(N)cc1)C1=C(O)C(C(=O)OC)C(C)(C)CC1=O (stereo not given)	Tn6 DDE FP 125.2
O=C1c2ccccc2C(=O)c2c1ccc(C(=O)N1CCCCC1)c2NCCO	SKN-1 inh 40
C=CCn1c(C)nnc1SCC(=O)Nc1ccccc1C(=O)NC1CC1	none
CCOc1ccc2nc(NC(=O)c3ccco3)sc2c1	SKN-1 inh 35.4
O=C(O)C(c1ccccc1)C(O)c1ccc2c(c1)OCO2 (stereo not given)	none
COCCNC(=O)c1onc(CSc2ccccc2C)c1C(=O)O	Tn6 DDE FP 22
COc1ccccc1NC(=O)CCN1C(=O)/C(=C\c2cc(OC)c(OC)c(OC)c2)SC1=S	MT1-MMP act inh 35.5 | MT1-MMP act val inactive
O=C(OCc1cn(Cc2ccc(F)cc2F)nn1)N1CCOCC1	none (no result: MT1-MMP act inh, SKN-1 inh)
Nc1ccc(N2CCN(C(=O)c3ccco3)CC2)cc1	MT1-MMP act inh 43.2 | MT1-MMP act val inactive
O=C(Nc1ccc2nn(-c3ccccc3)nc2c1)c1ccco1	none
CN1/C(=C\C=N\NC(=O)c2ccc(O)cc2)C(C)(C)c2ccccc21	MT1-MMP act inh 59 | MT1-MMP act val inactive
O=[N+]([O-])c1ccc(N=Nc2ccc(O)cc2O)cc1	none
ClCC1NCC(c2ccccc2Cl)c2c1[nH]c1ccccc21 (stereo not given)	MT1-MMP act inh 36.8 | MT1-MMP act val inactive
Cc1ccc(C(=O)NC(=S)/C=C2\N(C)c3ccccc3C2(C)C)cc1	MT1-MMP act inh 40 | MT1-MMP act val inactive
CC1Cc2ccccc2N1C(=O)C1CCN(S(=O)(=O)Cc2ccccc2)CC1 (stereo not given)	SKN-1 inh 31.9
Cn1c(=O)c(Nc2ccc(Cl)cc2)c2c3c(cccc31)C(=O)c1ccccc1-2	Tn7 DDE FP 35.7 (no result: MT1-MMP act inh, SKN-1 inh)
Cc1c(C#N)c(O)n(CCO)c(=O)c1N=Nc1ccc2c(c1)COC2=O	SKN-1 inh 48
COC(=O)[C@]12C[C@H](CC(=O)NCCC(C)C)C(=O)N(Cc3cccc4ccccc34)C1=C[C@H](C(C)C)O[C@@H]2C1CC1	none (no result: MT1-MMP act inh, SKN-1 inh)
O=C(Nc1ccc(Cl)cc1Cl)C1=Cc2ccccc2OC1	SKN-1 inh 37
O=S(=O)(/C=C/c1cccc(Br)c1)N1CCOCC1	none
CCCCc1nnc(NC(=O)Cc2ccc(OC)c(S(=O)(=O)N3CCOCC3)c2)s1	none
CCOC(=O)c1ccccc1N1C(=O)CSC1=S	MT1-MMP act inh 30.1 | MT1-MMP act val inactive
CN1Cc2nnn(CC3CCCCC3)c2-c2ccccc2S1(=O)=O	none (no result: MT1-MMP act inh, SKN-1 inh)
O=C(Nc1cc(S(=O)(=O)N2CCCC2)ccc1Cl)c1cc(F)c(F)c(F)c1F	none
O=C(COC(=O)c1ccccc1SCC(=O)NC1CCS(=O)(=O)C1)NC1CCS(=O)(=O)C1 (stereo not given)	none
CC(=O)/C=C1\N(C)c2ccc(C)cc2C1(C)C	MT1-MMP act inh 47 | MT1-MMP act val inactive
Cc1c2cc(O)c(=O)cc-2oc2cc(O)c(O)cc12	Tn7 DDE FP 15.1
Cc1ccc(/C=C/c2nnc(-c3ccccc3)o2)cc1	none
CC(NC(=O)Nc1nnc(C(F)(F)F)s1)(C(F)(F)F)C(F)(F)F	SKN-1 inh 32.4
CCN(CC)c1ccc(C(=O)O)cc1	none
CC(C)C1COC(c2cccc3ccccc23)=N1 (stereo not given)	SKN-1 inh 37
c1ccc(-c2ccccc2-c2nc(-c3ccncc3)no2)cc1	none
CCOc1cccc(C(=O)Nc2ccc(N(CC)CC)cc2)c1	none
Cn1c(=O)oc2cc(S(=O)(=O)Nc3cccc(C(=O)O)c3)ccc21	none
O=C1CC(Nc2ccccc2)C(=O)N1CCc1ccccc1 (stereo not given)	none
CCCn1c(CCNC(=O)c2cccs2)nc2ccccc21	none
CC(=O)Nc1c2c3c(cccc3n(C)c1=O)C(=O)c1ccccc1-2	none
C[C@H](NS(=O)(=O)c1ccc2c(c1)OCCCO2)C(=O)N1CCN(Cc2ccc(C#N)cc2)CC1	none
CC(=O)NC(c1ccccc1)c1nc(-c2ccc(F)c(Cl)c2)cs1 (stereo not given)	none
COc1ccc(CNC(=O)CN2C(=O)CSc3ccc(S(=O)(=O)N4CCCCC4)cc32)cc1	none
COc1ccc(/C=C/S(=O)(=O)NCc2ccc(F)cc2)c(CNC(=O)OC(C)(C)C)c1	none (no result: MT1-MMP act inh, SKN-1 inh)
N#C/C(=C\c1ccc(-c2cccc(Cl)c2)o1)C(=O)Nc1cccc2cccnc12	none
CN1/C(=C\C=N\NC(=O)c2cccnc2)C(C)(C)c2ccccc21	none
CC1=NN(c2ccccc2)C(=O)C1N=Nc1ccc(N)cc1 (stereo not given)	MT1-MMP act inh 52.5, SKN-1 inh 40.6 | MT1-MMP act val 62.4
Fc1ccc(CNc2nc(-c3ccccc3)nc3ccccc23)cc1	SKN-1 inh 46
CCOC(=O)C1=C(CSc2nc(-c3ccccc3)ccc2C#N)OC(N)=C(C#N)C1c1ccc(OC)cc1 (stereo not given)	SKN-1 inh 43
